Consider 6 compounds from ChEMBL document CHEMBL3227935, “Mapping the dopamine receptor. 2. Features derived from modifications in the rings A/B region of the neuroleptic butaclamol” (J Med Chem, 1979).

The test system of data set [1] is Rattus norvegicus. In words: Neuroleptic activity in ip dosed Sprague-Dawley rat assessed as inhibition of d-amphetamine sulfate-induced stereotyped behavior measured every 15 mins for 4 hrs. The format is functional. Conditions: read-out: MED. The method in brief:
(§1)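 Male rats (160-180 g), groups of four or more, given d-amphetamine 10 mg/kg ip, then graded ip doses of compound or vehicle 15 min later (highest 20 mg/kg). Behavior scored every 15 min over 4 h: 0 normal, 1 excited, 2 stereotyped. MED is the lowest dose antagonizing all amphetamine effects for the whole period.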

Data set [2] relates to Rattus norvegicus. In words: Neuroleptic activity in ip dosed Sprague-Dawley rat assessed as failure in active avoidance response measured within 30 mins. In kind it is functional. Conditions: 0.5 h. In short, it runs like this:
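Male rats (250-400 g) trained in a three-chamber discrimination box to move to a lighted exit within 10 s or receive shock. Before dosing, a two-trial control session in groups of six or more. Graded ip doses, then ten trials 30 min later. Mean failures to leave before shock are taken as percent of trials. ED50 gives 50% failure, by Litchfield-Wilcoxon.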

Data set [3] relates to Rattus norvegicus. In words: Neuroleptic activity in ip dosed Sprague-Dawley rat assessed as protection against epinephrin bitartrate-induced mortality measured over 24 hrs. In kind it is functional. In short, it runs like this: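 Groups of six or more male Sprague–Dawley rats (220–250 g) received graded ip doses. Epinephrine bitartrate, 0.25 mg/kg iv, lethal to untreated rats, was injected 1 h later. Deaths were counted over 24 h. Protective ED50 (mg/kg, ip) is the dose that saved 50% of rats, calculated by Litchfield–Wilcoxon.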

Data set [4] has as its system Rattus norvegicus. In words: Induction of catalepsy in Sprague-Dawley rat at 5 mg/kg, ip measured after 1 to 24 hrs relative to control. The format is organism-based. Also on record: dose 5 mg/kg, route intraperitoneal. Conditions: in vivo. In short, it runs like this:
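Male rats (160-180 g), groups of six, given 5 mg/kg ip. Catalepsy scored at 1, 2, 4, 6 and 24 h using stages III and IV of Wirth et al. The highest mean cataleptic score is expressed as percent of the maximum attainable score.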

For the next data set, the species on record is Mus musculus. In words: Induction of taming effect in Swiss albino mouse assessed as reduction of isolation-induced fighting behavior measured after 0.5 to 3 hrs. In kind it is functional. In short, it runs like this: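 Male albino mice (14-16 g) isolated 4-5 weeks, then paired in one cage for 5 min. A morning control session confirmed maximal fighting in both members of each pair. Compounds given ip, with retesting at 30 min and 3 h. All-or-none read-out: effective if no fighting occurred in the 5-min observation. ED50 (mg/kg, ip) is the dose abolishing fighting in 50% of pairs, by Litchfield-Wilcoxon.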

A short description of data set [5]: Dissociation constant, pKa of the compound. In kind it is physicochemical.
Data set [6] deals with Rattus norvegicus. In words: Neuroleptic activity in Sprague-Dawley rat assessed as inhibition of d-amphetamine sulfate-induced stereotyped behavior at 20 mg/kg, ip measured every 15 mins for 4 hrs. The format is functional, organism-based. Also on record: dose 20 mg/kg. In short, it runs like this: as §1

SMILES strings stand for the structures. Calls of active or inactive are those of the source. No cut-off for these calls is given here.

With `CC(C)(C)[C@@]1(O)CCN2C[C@@H]3c4ccccc4CCc4cccc(c43)[C@H]2C1`, in the data set on Rattus norvegicus [1], the minimal effective dose was 0.62 mg/kg. Also, the 50% effective dose (ED50) in the data set with Rattus norvegicus [2] amounted to 0.64 mg/kg; in the data set with Rattus norvegicus [3], 15 mg/kg; in the data set filed under Mus musculus, 1.9 mg/kg. Besides, the “%max” value in the data set with Rattus norvegicus [4] was found to be 60%. Moreover, the pKa in data set [5] is 5.9.

For `CC(C)(C)C1(O)CCN2C[C@H]3Cc4ccccc4Cc4cccc(c43)C2C1` (stereo not given in full), the inhibition result with Rattus norvegicus [6] was “inactive”.

Turning to `CC(C)(C)C1(O)CCN2C[C@H]3Cc4ccccc4Cc4cccc(c43)[C@@H]2C1` (relative stereo), the minimal effective dose in the data set on Rattus norvegicus [1] was found to be 0.62 mg/kg. Moreover, the ED50 came out at 1 mg/kg with Rattus norvegicus [2], 10 mg/kg in the data set on Rattus norvegicus [3] and 2 mg/kg in the data set listed under Mus musculus. Further, the “%max” value in the data set on Rattus norvegicus [4] is given as 45%.

Turning to `CC(C)(C)C1(O)CCN2C[C@H]3CCc4ccccc4-c4cccc(c43)[C@@H]2C1` (relative stereo), the inhibition result with Rattus norvegicus [6] is “inactive”.

As to `CC(C)(C)C1(O)CCN2C[C@H]3CCc4ccccc4-c4cccc(c43)[C@H]2C1` (relative stereo), in the data set with Rattus norvegicus [6], the inhibition result is “inactive”.

For `CC(C)(C)C1(O)CCN2C[C@H]3Cc4ccccc4Cc4cccc(c43)[C@H]2C1` (relative stereo), the inhibition result in the data set on Rattus norvegicus [6] is “inactive”.
